Test results from ChEMBL document CHEMBL3352776, “Synthesis and biological evaluation of novel chiral diazepine derivatives as bombesin receptor subtype-3 (BRS-3) agonists incorporating an antedrug approach” (Bioorg Med Chem, 2015).
pEC50: −log10 of the molar value. In brackets after ≈: the same amount, converted by molar mass.

Key:
Canis familiaris [1] = assay: Cardiotoxicity in beagle dog assessed as heart rate at 3 mg/kg/3 ml, iv for 30 mins; format: toxicity, organism-based, Canis lupus familiaris; parameters: route intravenous; conditions: in vivo, 0.5 h
Summary of the method: (§1)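 Dogs were anaesthetized with halothane (0.5–1.5% end-tidal) after iv thiopental 30 mg/kg. Compound was dispersed at 1 mg/mL in 20% hydroxypropyl-β-cyclodextrin and infused into the femoral vein at 3 mg/kg/3 mL over 30 min. Femoral artery HR and mean BP were recorded for 60 min, normalized to the 0-min value; n = 2.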

Canis familiaris [2] = assay: Cardiotoxicity in beagle dog assessed as blood pressure at 3 mg/kg/3 ml, iv for 30 mins; format: toxicity, organism-based, Canis lupus familiaris; parameters: route intravenous; conditions: in vivo, 0.5 h; summary of the method: as §1
[3] = Cmax in mouse at 30 mg/kg, po; format: ADME, organism-based; parameters: dose 30 mg/kg, route oral; conditions: in vivo
Mus musculus [4] = assay: Cmax in mouse assessed as 3-[2-[(5R)-5-(carboxymethyl)-8-(trifluoromethyl)-1,2,3,5-tetrahydropyrido[2,3-e][1,4]diazepin-4-yl]-2-oxoethyl]benzoic acid inactive metabolite at 30 mg/kg, po; format: ADME, organism-based; parameters: dose 30 mg/kg, route oral; conditions: in vivo
Summary of the method: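 Mice acclimated 7–11 days with free access to chow and tap water, then given the ester parent orally at 30 mg/kg as a suspension in 0.5 (w/v)% methyl cellulose 400. Plasma was stored at −20 °C. The carboxylic acid metabolite was quantified in plasma by LC–MS/MS. Cmax is the average of 2 or 3 mice.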

Mus musculus [5] = assay: Drug metabolism in mouse assessed as ratio of compound to 3-[2-[(5R)-5-(carboxymethyl)-8-(trifluoromethyl)-1,2,3,5-tetrahydropyrido[2,3-e][1,4]diazepin-4-yl]-2-oxoethyl]benzoic acid inactive metabolites at 30 mg/kg, po; format: ADME, organism-based; parameters: dose 30 mg/kg, route oral; conditions: in vivo
[6] = target: T1, Bombesin receptor subtype-3 (Homo sapiens, UniProt P32247); assay: Agonist activity at human BRS3 expressed in CHO-K1 cells by IP-One HTRF assay; format: cell-based
T1 sequence (P32247 whole entry): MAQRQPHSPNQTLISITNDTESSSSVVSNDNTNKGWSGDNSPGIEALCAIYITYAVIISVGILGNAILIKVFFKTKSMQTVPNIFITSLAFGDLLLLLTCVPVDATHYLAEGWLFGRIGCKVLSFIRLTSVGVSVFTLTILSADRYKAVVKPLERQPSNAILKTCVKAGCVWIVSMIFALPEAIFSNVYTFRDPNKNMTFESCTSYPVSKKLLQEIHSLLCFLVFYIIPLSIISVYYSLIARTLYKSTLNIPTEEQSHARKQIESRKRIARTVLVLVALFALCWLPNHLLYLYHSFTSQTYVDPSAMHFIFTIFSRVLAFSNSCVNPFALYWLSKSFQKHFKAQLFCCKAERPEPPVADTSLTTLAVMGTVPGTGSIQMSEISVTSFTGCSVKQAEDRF

[7] = target: T2, Bombesin receptor subtype-3 (Mus musculus, UniProt O54798); assay: Agonist activity at mouse BRS3 expressed in CHO-K1 cells by IP-One HTRF assay; format: cell-based
T2 sequence (O54798 whole entry): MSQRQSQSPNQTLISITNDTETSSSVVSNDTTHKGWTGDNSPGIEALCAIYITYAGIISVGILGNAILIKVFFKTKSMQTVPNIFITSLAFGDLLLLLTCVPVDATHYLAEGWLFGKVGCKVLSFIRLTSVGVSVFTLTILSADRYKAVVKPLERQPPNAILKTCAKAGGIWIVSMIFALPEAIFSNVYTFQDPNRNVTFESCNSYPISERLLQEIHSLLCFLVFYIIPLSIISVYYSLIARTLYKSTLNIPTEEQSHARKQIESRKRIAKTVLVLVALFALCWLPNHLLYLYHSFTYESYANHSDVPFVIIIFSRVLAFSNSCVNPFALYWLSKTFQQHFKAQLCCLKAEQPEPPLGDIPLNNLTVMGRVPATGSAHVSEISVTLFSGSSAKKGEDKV

Mus musculus [8] = assay: Cmax in mouse assessed as 2-[(5R)-4-[2-(3-hydroxyphenyl)acetyl]-8-(trifluoromethyl)-1,2,3,5-tetrahydropyrido[2,3-e][1,4]diazepin-5-yl]acetic acid inactive metabolite at 30 mg/kg, po; format: ADME, organism-based; parameters: dose 30 mg/kg, route oral; conditions: in vivo
Mus musculus [9] = assay: Drug metabolism in mouse assessed as ratio of compound to 2-[(5R)-4-[2-(3-hydroxyphenyl)acetyl]-8-(trifluoromethyl)-1,2,3,5-tetrahydropyrido[2,3-e][1,4]diazepin-5-yl]acetic acid at 30 mg/kg, po; format: ADME, organism-based; parameters: dose 30 mg/kg, route oral; conditions: in vivo
[10] = (§2) AUC in mouse at 30 mg/kg, po; format: ADME, organism-based, Plasma; parameters: dose 30 mg/kg, route oral; conditions: plasma
[11] = Tmax in mouse at 30 mg/kg, po; format: ADME, organism-based; parameters: dose 30 mg/kg, route oral; conditions: in vivo
Mus musculus [12] = assay: AUC in mouse assessed as 2-[(5R)-4-[2-(3-Hydroxyphenyl)acetyl]-8-(trifluoromethyl)-1,2,3,5-tetrahydropyrido[2,3-e][1,4]diazepin-5-yl]acetic acid at 30 mg/kg, po; format: ADME, organism-based, Plasma; parameters: dose 30 mg/kg, route oral; conditions: in vivo
Mus musculus [13] = assay: Tmax in mouse assessed as 2-[(5R)-4-[2-(3-hydroxyphenyl)acetyl]-8-(trifluoromethyl)-1,2,3,5-tetrahydropyrido[2,3-e][1,4]diazepin-5-yl]acetic acid at 30 mg/kg, po; format: ADME, organism-based; parameters: dose 30 mg/kg, route oral; conditions: in vivo
[14] = (§3) Half life in mouse at 30 mg/kg, po; format: ADME, organism-based; parameters: dose 30 mg/kg, route oral; conditions: in vivo
Mus musculus [15] = assay: Half life in mouse assessed as 2-[(5R)-4-[2-(3-Hydroxyphenyl)acetyl]-8-(trifluoromethyl)-1,2,3,5-tetrahydropyrido[2,3-e][1,4]diazepin-5-yl]acetic acid at 30 mg/kg, po; format: ADME, organism-based; parameters: dose 30 mg/kg, route oral; conditions: in vivo
[16] = Solubility of the compound in JP2; format: physicochemical
[17] = Fraction unbound in mouse plasma; format: ADME, cell-free
Summary of the method: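 Unbound fraction measured in mouse plasma.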

Mus musculus [18] = assay: as §2; format: ADME, organism-based, Plasma; parameters: dose 30 mg/kg, route oral; conditions: in vivo, BLD = below limit of detection
Mus musculus [19] = assay: Antiobesity activity in C57BL/6N mouse assessed as reduction in food intake at 30 mg/kg, po single dose; format: functional
Summary of the method: (§4)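 Male C57BL/6N mice, 7 weeks old, were fasted 16 h, housed singly and habituated 1 h. They then received a single oral dose (1, 3, 10, 30 mg/kg) or vehicle (0.5% methylcellulose). Chow was given 1 h later and cumulative intake over 6 h was recorded. n = 4–5; Dunnett's test versus vehicle.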

Mus musculus [20] = assay: Antiobesity activity in po dosed C57BL/6N mouse assessed as anorectic effect; format: functional, organism-based; summary of the method: as §4
Mus musculus [21] = assay: as §3; format: ADME, organism-based; parameters: dose 30 mg/kg, route oral; conditions: in vivo, BLD = below limit of detection

| SMILES | Cmax [3] [nM] | Cmax (Mus musculus [4]) [nM] | Ratio (Mus musculus [5]) | pEC50 [6] | pEC50 [7] | Cmax (Mus musculus [8]) [nM] | Ratio (Mus musculus [9]) | also measured |
| --- | --- | --- | --- | --- | --- | --- | --- | --- |
| CC(C)COc1cccc(CC(=O)N2CCNc3nc(C(F)(F)F)ccc3[C@H]2CC(=O)O)c1 | – | – | – | – | – | – | – | Activity (Canis familiaris [1]): Toxic; Activity (Canis familiaris [2]): Toxic |
| CCCCOC(=O)c1cccc(CC(=O)N2CCNc3nc(C(F)(F)F)ccc3[C@H]2CC(=O)O)c1 | 28.5 | 1630 | 0.0175 | 8.40 | 8.25 | – | – | – |
| O=C(O)C[C@@H]1c2ccc(C(F)(F)F)nc2NCCN1C(=O)Cc1cccc(C(=O)O)c1 | – | – | – | < 5.00 | < 5.00 | – | – | – |
| CC(C)(C)COC(=O)c1cccc(CC(=O)N2CCNc3nc(C(F)(F)F)ccc3[C@H]2CC(=O)O)c1 | 12.7 | 197 | 0.0643 | 8.25 | 8.09 | – | – | – |
| CC(C)C(=O)Oc1cccc(CC(=O)N2CCNc3nc(C(F)(F)F)ccc3[C@H]2CC(=O)O)c1 | – | – | – | 7.17 | 6.55 | 680 | 0 | – |
| O=C(O)C[C@@H]1c2ccc(C(F)(F)F)nc2NCCN1C(=O)Cc1cccc(C(=O)OCC2CC2)c1 | 39.3 | 300 | 0.131 | 8.47 | 8.43 | – | – | – |
| O=C(O)C[C@@H]1c2ccc(C(F)(F)F)nc2NCCN1C(=O)Cc1cccc(OC(=O)CC2CC2)c1 | – | – | – | 7.38 | 7.09 | 607 | 0 | – |
| CCCCC(=O)Oc1cccc(CC(=O)N2CCNc3nc(C(F)(F)F)ccc3[C@H]2CC(=O)O)c1 | 28.5 | – | – | 7.72 | 7.46 | 1630 | 0.0175 | – |
| O=C(O)C[C@@H]1c2ccc(C(F)(F)F)nc2NCCN1C(=O)Cc1cccc(O)c1 | 40 | – | – | < 5.00 | < 5.00 | – | – | AUC [10]: 1230 ng·h/mL; Tmax [11]: 15 min; AUC (Mus musculus [12]): 1230 ng·h/mL; Tmax (Mus musculus [13]): 15 min; half-life [14]: 15 min; t1/2 (Mus musculus [15]): 15 min; solubility [16]: 780 µg/mL (≈ 1910 µM); fraction unbound [17]: > 0.3 |
| CC(C)COC(=O)c1cccc(CC(=O)N2CCNc3nc(C(F)(F)F)ccc3[C@H]2CC(=O)O)c1 | 30.8 | 2120 | 0.0145 | 8.38 | 8.27 | – | – | – |
| CC(C)OC(=O)c1cccc(CC(=O)N2CCNc3nc(C(F)(F)F)ccc3[C@H]2CC(=O)O)c1 | 1240 | 918 | 1.35 | 7.40 | 7.35 | – | – | – |
| CC(C)CC(=O)Oc1cccc(CC(=O)N2CCNc3nc(C(F)(F)F)ccc3[C@H]2CC(=O)O)c1 | – | – | – | 7.92 | 7.37 | 1260 | 0 | Activity (Canis familiaris [1]): Non-toxic; AUC (Mus musculus [18]): BLD; inhibition in vivo at 30 mg/kg (Mus musculus [19]): 30%; inhibition (Mus musculus [20]): Dose-dependent effect; t1/2 (Mus musculus [21]): BLD; solubility [16]: 900 µg/mL (≈ 1820 µM); fraction unbound [17]: 0.108; Activity (Canis familiaris [2]): Non-toxic |
| CC(C)(C)CC(=O)Oc1cccc(CC(=O)N2CCNc3nc(C(F)(F)F)ccc3[C@H]2CC(=O)O)c1 | 5.8 | – | – | 8.06 | 7.70 | 32.5 | 0.179 | – |
